The values that follow come from ChEMBL document CHEMBL4219229, “Synthesis and antiproliferative activity of derivatives of the phyllanthusmin class of arylnaphthalene lignan lactones” (Bioorg Med Chem, 2018).

pIC50: −log10 of the molar value. Active and inactive are the calls of the source. No cut-off for these calls is given here. Where only a bound is given, the exact number is not on record here.

In one assay the test system is HT-29. Description: Cytotoxicity against human HT-29 cells measured after 24 to 72 hrs by SRB assay. The assay is classed as functional, cell-based. The method, boiled down:
(§1)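 Cells from ATCC: HT-29 in RPMI 1640 with 10% FBS and 1% P/S; OVCAR3 in RPMI 1640 with 20% FBS, 1% P/S and 10 µg/mL insulin. Both kept at 37°C in 5% CO₂ and passaged at most 20 times. Seeded at 2,500–5,000 cells/well, attached overnight, then treated 24, 48 or 72 h (DMSO final 0.25%). Fixed, SRB-stained protein read out; normalized to vehicle; IC₅₀ from dose-response curves.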

A further assay deals with OVCAR-3. Description: Cytotoxicity against human OVCAR3 cells measured after 24 to 72 hrs by SRB assay. In kind it is functional, cell-based. An outline of the steps: as §1
Background: The SRB assay estimates cell density from bound dye.

A further assay relates to MDA-MB-435. Briefly: Cytotoxicity against human MDA-MB-435 cells after 72 hrs by CellTiter96 AQueous one solution cell proliferation assay. The following applies: MDA-MB-435, 72 h. The assay is classed as functional, cell-based.
A further assay has as its system MDA-MB-231. Description: Cytotoxicity against human MDA-MB-231 cells after 72 hrs by CellTiter96 AQueous one solution cell proliferation assay. In kind it is functional, cell-based. To be noted: MDA-MB-231, 72 h.
A short description of assay [1]: Selectivity ratio of IC50 for human OVCAR3 cells to IC50 for human HT-29 cells. In kind it is functional.
Assay [2] deals with DNA topoisomerase 2-alpha (Homo sapiens) (UniProt P11388). Briefly: Inhibition of full-length recombinant human topoisomerase-2alpha expressed in yeast expression system assessed as reduction in enzyme-mediated supercoiled pBR322 DNA relaxation at 50 to 100 uM measured after 15 mins by ethidium bromide staining based agarose gel electrophoresis. An outline of the steps: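 Topo IIα (125 ng) with 150 ng negatively supercoiled pBR322 and 1 mM ATP in 10 mM Tris-HCl pH 8.0, 50 mM KCl, 50 mM NaCl, 0.1 mM EDTA, 5 mM MgCl₂, 2.5% glycerol, drug in DMSO; started with enzyme, 15 min at 37°C, SDS/EDTA stop. Products resolved on 1% TBE agarose, ethidium bromide stained, imaged under UV.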

Another assay deals with K562. Description: Cytotoxicity against human etoposide-sensitive K562 cells after 72 hrs by CellTiter96 AQueous one solution cell proliferation assay. The assay is classed as functional, cell-based. The following applies: K562, 72 h. An outline of the steps:
(§2)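 K562 and etoposide-resistant K/VP.5 cells (~1/5 topo IIα level) in suspension at 7.5 × 10⁴ cells/ml exposed to DMSO vehicle or serial compound concentrations (final DMSO 0.5%), triplicate wells; 72 hr at 37°C, then MTS reagent 1 hr at 37°C, absorbance 490 nm. IC₅₀ from four-parameter logistic fit; relative resistance = IC₅₀ K/VP.5 ÷ IC₅₀ K562; n = separate-day repeats.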

Assay [3] is described as follows: Cytotoxicity against human K/VP.5 cells after 72 hrs by CellTiter96 AQueous one solution cell proliferation assay. The assay is classed as functional, cell-based. The following applies: K/VP.5, 72 h. An outline of the steps: as §2
Assay [4] can be described thus: Resistance index, ratio of IC50 for human K/VP.5 cells to IC50 for human etoposide-sensitive K562 cells. In kind it is functional. An outline of the steps: as §2
Assay [5] deals with DNA topoisomerase 2-alpha (Homo sapiens) (UniProt P11388). To be noted: 100 uM.

Chain of DNA topoisomerase 2-alpha (Homo sapiens) (P11388 whole entry): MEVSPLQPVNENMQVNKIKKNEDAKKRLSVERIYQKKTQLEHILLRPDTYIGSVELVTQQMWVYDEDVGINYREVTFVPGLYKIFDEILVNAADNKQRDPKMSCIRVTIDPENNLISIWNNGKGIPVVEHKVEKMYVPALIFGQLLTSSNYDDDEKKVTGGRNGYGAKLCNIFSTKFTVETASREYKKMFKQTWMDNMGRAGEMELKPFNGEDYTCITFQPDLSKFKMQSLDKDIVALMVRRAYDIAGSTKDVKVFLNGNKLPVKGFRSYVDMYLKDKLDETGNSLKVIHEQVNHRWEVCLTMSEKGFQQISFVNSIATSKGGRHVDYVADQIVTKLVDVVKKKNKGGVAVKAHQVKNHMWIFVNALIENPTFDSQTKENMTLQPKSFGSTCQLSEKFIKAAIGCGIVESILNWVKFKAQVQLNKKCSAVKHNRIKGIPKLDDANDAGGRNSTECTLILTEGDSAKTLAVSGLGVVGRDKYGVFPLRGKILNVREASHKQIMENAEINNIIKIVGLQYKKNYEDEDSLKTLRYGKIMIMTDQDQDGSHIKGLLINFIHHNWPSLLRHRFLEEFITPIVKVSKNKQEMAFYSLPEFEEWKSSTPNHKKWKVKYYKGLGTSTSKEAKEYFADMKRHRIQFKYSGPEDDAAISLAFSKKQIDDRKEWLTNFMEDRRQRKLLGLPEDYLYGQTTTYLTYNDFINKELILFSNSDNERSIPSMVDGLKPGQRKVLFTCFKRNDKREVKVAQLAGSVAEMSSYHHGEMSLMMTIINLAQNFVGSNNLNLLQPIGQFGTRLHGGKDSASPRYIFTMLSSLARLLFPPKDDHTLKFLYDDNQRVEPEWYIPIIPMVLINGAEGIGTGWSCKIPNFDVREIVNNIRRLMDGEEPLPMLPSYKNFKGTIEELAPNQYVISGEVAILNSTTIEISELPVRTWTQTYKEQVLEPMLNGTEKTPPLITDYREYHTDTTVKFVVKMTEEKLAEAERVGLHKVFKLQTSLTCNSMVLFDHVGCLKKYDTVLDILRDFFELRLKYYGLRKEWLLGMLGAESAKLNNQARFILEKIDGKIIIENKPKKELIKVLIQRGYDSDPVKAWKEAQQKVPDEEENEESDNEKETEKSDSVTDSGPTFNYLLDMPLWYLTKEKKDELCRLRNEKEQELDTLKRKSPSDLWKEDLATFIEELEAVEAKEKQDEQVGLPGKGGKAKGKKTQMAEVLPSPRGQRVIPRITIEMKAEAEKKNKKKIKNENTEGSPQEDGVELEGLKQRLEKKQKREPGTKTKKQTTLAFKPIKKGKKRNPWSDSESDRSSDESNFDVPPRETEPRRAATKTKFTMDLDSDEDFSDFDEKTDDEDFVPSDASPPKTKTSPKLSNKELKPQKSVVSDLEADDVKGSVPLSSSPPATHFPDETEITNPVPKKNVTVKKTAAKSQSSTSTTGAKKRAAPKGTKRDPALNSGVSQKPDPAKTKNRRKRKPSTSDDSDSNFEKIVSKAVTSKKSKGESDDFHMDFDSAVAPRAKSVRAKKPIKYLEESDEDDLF

In general, pIC50 refers to the negative decadic logarithm of the IC50, by convention in mol/L. Low values mean a high IC50, high ones a low IC50. As to `CCOC(=O)c1c(C(=O)OCC)c(-c2ccc3c(c2)OCO3)c2cc(OC)c(OC)cc2c1O[C@@H]1OC[C@H](OC(C)=O)[C@H](OC(C)=O)[C@H]1OC(C)=O`, the pIC50 in the assay with HT-29 and with OVCAR-3 was under 5.00 each time.

Take `COc1cc2c(O[C@H]3OC[C@@H](OC(C)=O)[C@@H](OC(C)=O)[C@@H]3OC(C)=O)c3c(c(-c4ccc5c(c4)OCO5)c2cc1OC)C(=O)OC3`: the pIC50 in the assay on HT-29 is 7.34; in the assay with OVCAR-3, 6.43; with MDA-MB-435 it was 6.30; in the assay with MDA-MB-231, 5.66.

With `COCc1c(C(=O)OC)c(-c2ccc3c(c2)OCO3)c2cc(OC)c(OC)cc2c1O[C@@H]1OC[C@@H](OC)[C@H](OC)[C@H]1OC`, the pIC50 is 5.77 with HT-29 and 6.35 in the assay with OVCAR-3.

On to `COc1cc2c(O[C@@H]3OC[C@H](OC(C)=O)[C@H](OC(C)=O)[C@H]3OC(C)=O)c3c(c(-c4ccc5c(c4)OCO5)c2cc1OC)COC3=O`, for which the pIC50 was 6.33 in the assay on HT-29 and under 5.00 in the assay on OVCAR-3.

Regarding `COc1cc2c(O[C@@H]3OC[C@@H](OC)[C@H](OC)[C@H]3OC)c3c(c(-c4ccc5c(c4)OCO5)c2cc1OC)C(=O)OC3`, the pIC50 was 7.74 with HT-29, 5.12 in the assay with OVCAR-3, 6.33 in the assay on K562 and 6.37 in assay [3]. The “Ratio IC50” value is listed as over 400 in assay [1] and 0.91 in assay [4]. Further, in [2], the inhibition entry was “Active”.

As for `COc1cc2c(O[C@@H]3OC[C@H](OC(C)=O)[C@H](OC(C)=O)[C@H]3OC(C)=O)c3c(c(-c4ccc5c(c4)OCO5)c2cc1OC)C(=O)OC3`, the pIC50 is 6.85 with HT-29; 6.54 in the assay with OVCAR-3; 6.85 in the assay with MDA-MB-435; 6.00 in the assay on MDA-MB-231; 6.07 with K562; 6.04 in assay [3]. Besides, the inhibition entry in assay [2] is “Active”. Besides, the “Ratio IC50” value in [4] turned out to be 1.08.

For `COc1cc2c(O)c3c(c(-c4ccc5c(c4)OCO5)c2cc1OC)C(=O)OC3` [DIPHYLLIN], the pIC50 was 5.62 with K562 and 5.64 in assay [3]. In addition, the “Ratio IC50” value in [4] is reported as 0.97.

Turning to `COc1cc2c(O[C@@H]3OC[C@@H](O)[C@H](O)[C@H]3O)c3c(c(-c4ccc5c(c4)OCO5)c2cc1OC)C(=O)OC3`, the pIC50 in the assay on HT-29 was 5.85; in the assay on OVCAR-3, 6.16.

For `COc1cc2c(O[C@@H]3OC[C@H](OC)[C@H](OC)[C@H]3OC)c3c(c(-c4ccc5c(c4)OCO5)c2cc1OC)C(=O)OC3`, the pIC50 in the assay with HT-29 was 6.89; in the assay on OVCAR-3 it was 6.09; in the assay on MDA-MB-435, 6.85; with MDA-MB-231, 6.19; in the assay on K562 it was 5.90; in assay [3], 5.89. For the same compound, in assay [2], the inhibition result was “inactive”. In addition, the “Ratio IC50” value in assay [4] was 1.02.

As for `COc1cc2c(O[C@@H]3O[C@H](COC(C)=O)[C@@H](O[C@@H]4O[C@H](COC(C)=O)[C@H](OC(C)=O)[C@H](OC(C)=O)[C@H]4OC(C)=O)[C@H](OC(C)=O)[C@H]3OC(C)=O)c3c(c(-c4ccc5c(c4)OCO5)c2cc1OC)C(=O)OC3`, the pIC50 in the assay on HT-29 is 5.70; with OVCAR-3, under 5.00; in the assay on MDA-MB-435 it was under 5.00; with MDA-MB-231, under 5.00.

Turning to `COc1cc2c(O[C@@H]3OC[C@H](O)[C@H](O)[C@H]3O)c3c(c(-c4ccc5c(c4)OCO5)c2cc1OC)C(=O)OC3` [ACUTISSIMALIGNAN A], the pIC50 in the assay on OVCAR-3 was 5.32.

As for `COc1cc2c(O[C@@H]3OC[C@H](OC(C)=O)[C@H](OC(C)=O)[C@H]3OC(C)=O)c3c(c(-c4ccc5c(c4)OCO5)c2cc1OC)COC3`, the pIC50 is 5.85 in the assay with HT-29 and under 5.00 with OVCAR-3.

For the compound `COc1cc2c(O[C@@H]3OC[C@@H](OC(C)=O)[C@H](OC(C)=O)[C@H]3OC(C)=O)c3c(c(-c4ccc5c(c4)OCO5)c2cc1OC)C(=O)OC3`, the pIC50 in the assay on HT-29 was 6.80; in the assay with OVCAR-3, 6.24; with MDA-MB-435 it was 6.64; in the assay with MDA-MB-231 it was 5.29.

`COc1cc([C@@H]2c3cc4c(cc3[C@@H](O[C@@H]3O[C@@H]5CO[C@@H](C)O[C@H]5[C@H](O)[C@H]3O)[C@H]3COC(=O)[C@H]23)OCO4)cc(OC)c1O` [ETOPOSIDE]: the pIC50 is 4.82 in the assay on HT-29, 5.54 with OVCAR-3, 5.91 in the assay with K562 and 4.45 in assay [3]. Besides, the “Ratio IC50” value in assay [4] was 28.98. Also, in assay [5], the inhibition entry was “Active”.

As to `CC(=O)O[C@H]1C(=O)[C@@]2(C)[C@H]([C@H](OC(=O)c3ccccc3)[C@]3(O)C[C@H](OC(=O)[C@H](O)[C@@H](NC(=O)c4ccccc4)c4ccccc4)C(C)=C1C3(C)C)[C@]1(OC(C)=O)CO[C@@H]1C[C@@H]2O` [PACLITAXEL], the pIC50 in the assay on HT-29 and in the assay with OVCAR-3 was 7.96 throughout.
